Experimental data reported in ChEMBL document CHEMBL1144020, “Development of prodrug 4-chloro-3-(5-methyl-3-{[4-(2-pyrrolidin-1-ylethoxy)phenyl]amino}-1,2,4-benzotriazin-7-yl)phenyl benzoate (TG100801): a topically administered therapeutic candidate in clinical trials for the treatment of age-related macular degeneration” (J Med Chem, 2008).

Legend:
[1] = target: Vascular endothelial growth factor receptor 2 (Homo sapiens, UniProt P35968); experiment: Inhibition of VEGFR2
[2] = Stability in Dutch-belted rabbit eye assessed as hydrolysis rate; format: ADME, tissue-based, Oryctolagus cuniculus
Procedure, shortened: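 Two Dutch-Belted rabbit eyeballs were homogenized in 1× RIPA buffer. Prodrug (from 1 mg/mL DMSO stock) was added to a final 5 µg/mL and kept at 37 °C, sampled at 0, 0.25, 1, 2 and 6 h. Controls were prodrug in RIPA buffer for 120 min at 37 °C. Supernatants were analyzed by LC/MS/MS for prodrug and released parent phenol.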

[3] = Stability at 120 degC after 1 hr; format: physicochemical; conditions: read-out: Stability
Procedure, shortened: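 Prodrugs at 0.5% in 0.5% HPMC/5% dextrose, pH 6.7, in closed vials, autoclaved at 120 °C for 1 h. After cooling, percent remaining was assessed by reverse-phase HPLC with diode-array and ELSD detection.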

Vascular endothelial growth factor receptor 2, sequence (P35968 whole entry): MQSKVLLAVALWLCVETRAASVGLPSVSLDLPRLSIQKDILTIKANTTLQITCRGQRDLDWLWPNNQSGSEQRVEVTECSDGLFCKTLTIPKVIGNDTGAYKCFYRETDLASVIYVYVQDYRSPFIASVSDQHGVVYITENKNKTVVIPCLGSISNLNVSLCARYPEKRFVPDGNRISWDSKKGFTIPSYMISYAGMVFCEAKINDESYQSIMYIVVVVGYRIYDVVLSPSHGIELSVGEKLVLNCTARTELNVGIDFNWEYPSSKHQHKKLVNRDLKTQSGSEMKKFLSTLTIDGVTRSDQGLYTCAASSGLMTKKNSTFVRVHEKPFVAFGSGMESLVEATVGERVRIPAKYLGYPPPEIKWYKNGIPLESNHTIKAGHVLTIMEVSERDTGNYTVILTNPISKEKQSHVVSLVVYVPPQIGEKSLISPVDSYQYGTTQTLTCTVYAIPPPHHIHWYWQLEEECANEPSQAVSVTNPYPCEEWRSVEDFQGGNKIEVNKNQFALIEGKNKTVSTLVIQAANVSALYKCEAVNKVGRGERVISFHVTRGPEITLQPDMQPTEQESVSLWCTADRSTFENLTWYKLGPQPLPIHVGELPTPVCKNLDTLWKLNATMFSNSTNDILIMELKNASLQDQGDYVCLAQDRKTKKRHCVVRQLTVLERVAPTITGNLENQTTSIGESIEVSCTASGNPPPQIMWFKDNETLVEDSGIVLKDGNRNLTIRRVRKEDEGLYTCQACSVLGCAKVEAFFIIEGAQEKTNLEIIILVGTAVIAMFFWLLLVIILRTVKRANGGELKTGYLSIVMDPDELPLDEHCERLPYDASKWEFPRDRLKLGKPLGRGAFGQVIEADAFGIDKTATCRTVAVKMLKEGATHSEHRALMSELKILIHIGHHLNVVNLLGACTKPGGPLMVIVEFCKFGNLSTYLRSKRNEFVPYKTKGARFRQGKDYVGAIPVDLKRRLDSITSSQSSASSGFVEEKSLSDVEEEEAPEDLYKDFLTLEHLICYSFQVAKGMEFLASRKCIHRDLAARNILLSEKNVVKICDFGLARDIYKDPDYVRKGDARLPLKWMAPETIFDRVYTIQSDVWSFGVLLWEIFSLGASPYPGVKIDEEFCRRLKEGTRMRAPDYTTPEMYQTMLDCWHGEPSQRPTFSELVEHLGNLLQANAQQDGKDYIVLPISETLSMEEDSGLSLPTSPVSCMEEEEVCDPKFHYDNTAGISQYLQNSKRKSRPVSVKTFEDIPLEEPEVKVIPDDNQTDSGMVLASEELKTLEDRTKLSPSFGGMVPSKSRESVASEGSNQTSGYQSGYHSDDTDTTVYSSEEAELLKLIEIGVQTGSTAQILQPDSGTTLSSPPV

SMILES	IC50 [1]	Stability [2]	remaining at 1 h [3]
Cc1cc(-c2cc(O)ccc2Cl)cc2nnc(Nc3ccc(S(=O)(=O)NCCN4CCCC4)cc3)nc12	4.7 nM		
Cc1cc(-c2cc(OC(=O)c3c(Cl)cccc3Cl)ccc2Cl)cc2nnc(Nc3ccc(OCCN4CCCC4)cc3)nc12		1.7 ng/mL/h	> 90%
Cc1cc(-c2cc(O)ccc2Cl)cc2nnc(Nc3ccc(S(=O)(=O)C4CCNCC4)cc3)nc12	1.7 nM		
Cc1ccc(C(=O)Oc2ccc(Cl)c(-c3cc(C)c4nc(Nc5ccc(OCCN6CCCC6)cc5)nnc4c3)c2)cc1			> 90%
